Laboratory results taken from the array DNA melting data of Ke et al. (doi:10.1101/2024.01.08.574731).

Legend:
[1] = folding enthalpy; higher = less favourable; fluorescence melt of hairpins on a sequencing array, two-state fit; conditions: sodium 0.088 M
In short: (§1)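 Bootstrapped two-state fits yielded melting temperature and folding enthalpy for library hairpins. Cy3 fluorescence, with annealed Cy3 and quencher oligos, was imaged on a sequenced MiSeq flow cell in 50 mM Na-HEPES pH 8.0, 25 mM NaCl in 2.5 °C steps up to 60 °C, and normalised to pre-quench Cy3 and to control constructs. Four replicates were combined by inverse variance, and fitted temperatures were raised by 9.35 °C to match UV melts.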

[2] = melting temperature; fluorescence melt of hairpins on a sequencing array, two-state fit, raised by 9.35 °C to match UV melts; conditions: sodium 0.088 M
In short: as §1

| Sequence | folding enthalpy [1] | Tm [2] |
| --- | --- | --- |
| GATTAAGGAAACTTAATC (((((((....))))))) | -31.3 kcal/mol | 45.5 °C |
| GGATCTGGAAACAGACCC ((.((((....)))).)) | -32.2 kcal/mol | 42 °C |
| GATCTCGTGCGAGATC ((((((....)))))) | -54.9 kcal/mol | 56.3 °C |
| GGGTGGGAAACCACCC ((((((....)))))) | -29.6 kcal/mol | 68.2 °C |
| GAAAGGCGAAAGCCTTC (((.(((....)))))) | -10.4 kcal/mol | 49.6 °C |
| GACCCCGAAAGGGACGTC ((((((....)))..))) | -17 kcal/mol | 40.4 °C |
| GCAGCGCGAAAGCAGTGC (((..((....))..))) | -18.1 kcal/mol | 52.8 °C |
| GAGTGTGGAAACACACCC (.(((((....))))).) | -11.7 kcal/mol | 40.8 °C |
| GCTGTGTCGAAAGACAGC (((..(((....)))))) | -17.3 kcal/mol | 48.9 °C |
| GTTAAGGGAAACCTTAGC (.(((((....))))).) | -23.4 kcal/mol | 34.8 °C |
| GCTTACGAAAGTAAAAGC ((((((....)))..))) | -27.5 kcal/mol | 41.7 °C |
| GGATAGACGAAAGTCTCC (((..(((....)))))) | -14.6 kcal/mol | 33.6 °C |
| GATACCGCGAAAGCGATC (((..(((....)))))) | -7.65 kcal/mol | 23 °C |
| GAAACTGGAAACAGTCTC ((.((((....)))).)) | -15.5 kcal/mol | 28 °C |
| GTCCTGGGAAACCAGGAC (((((((....))))))) | -36 kcal/mol | 66.7 °C |
| GCGAACGAAAGTTGCCGC ((((((....)))..))) | -16.6 kcal/mol | 42.4 °C |
| GAACACCGAAAGGTATTC (((.(((....))).))) | -25 kcal/mol | 37.8 °C |
| GAGATTGAAAAATCTC ((((((....)))))) | -33.8 kcal/mol | 47.9 °C |
| GCTGGGCGAAAGCCCCGC ((.((((....)))).)) | -16.1 kcal/mol | 58.5 °C |
| GATCAGCATTCTGATC ((((((....)))))) | -39 kcal/mol | 48.8 °C |
| GCATCGCGAAAGCAATGC ((((.((....)).)))) | -24.6 kcal/mol | 60.2 °C |
| GCGGCTCCGAAAGGACGC (((..(((....)))))) | -41.2 kcal/mol | 54.7 °C |
| GCGGCGCGAAAGCGAGGC ((..(((....)))..)) | -24.8 kcal/mol | 63.9 °C |
| GATCAGTTTACTGATC ((((((....)))))) | -49.2 kcal/mol | 59.6 °C |

| Sequence | folding enthalpy [1] | Tm [2] |
| --- | --- | --- |
| GTGGGTCGAAAGACGCAC (((.(((....))).))) | -34.3 kcal/mol | 63.3 °C |
| GTAGGGGGAAACCTCTGC (.((.((....)).)).) | -16.8 kcal/mol | 31.9 °C |
| GCTTCGCGAAAGCGTTGC ((..(((....)))..)) | -20.3 kcal/mol | 47.2 °C |
| GCGTCTCCACGC ((((....)))) | -21.4 kcal/mol | 52 °C |
| GCGTGAAGACGC ((((....)))) | -23 kcal/mol | 58.3 °C |
| GTATACGAAAGTAGATAC ((((((....)))..))) | -10.1 kcal/mol | 24.9 °C |
| GATCCATAGCTGGATC ((((((....)))))) | -33.4 kcal/mol | 49.2 °C |
| GCAAAGCGAAAGCCTAGC ((.(.((....)).).)) | -7.83 kcal/mol | 30.2 °C |
| GCCCAGGGAAACCTGAGC ((.((((....)))).)) | -19.2 kcal/mol | 45.5 °C |
| GTGTCAGGAAACCGACAC (((((.(....).))))) | -42.6 kcal/mol | 49.2 °C |
| GCTCTCGAAAGAGCGAGC ((((((....)))..))) | -15.1 kcal/mol | 49.3 °C |
| GGGTTTCGAAAGAACCC (((.(((....)))))) | -38 kcal/mol | 51.2 °C |
| GATCTCTTTGGAGATC ((((((....)))))) | -44.5 kcal/mol | 55.1 °C |
| GTGGGGGAAACCCCAC ((((((....)))))) | -31.9 kcal/mol | 68 °C |
| GAGAAACGAAAGTTCTC (((.(((....)))))) | -24.4 kcal/mol | 40.9 °C |
| GCTAATGGAAACATTAGC (((((((....))))))) | -45.4 kcal/mol | 56 °C |
| GATCAGTAGCTGATC ((((((...)))))) | -35.8 kcal/mol | 48.3 °C |
| GATCGACCCATCGATC ((((((....)))))) | -44.4 kcal/mol | 51.5 °C |
| GATCATTGTATGATC ((((((...)))))) | -30.9 kcal/mol | 49.5 °C |
| CTGTAGAAATACAG (((((....))))) | -14.5 kcal/mol | 39.4 °C |
| GTGAGTGCGAAAGCACAC (((..(((....)))))) | -12.5 kcal/mol | 48.6 °C |
| GATCCCGAAAGGGCGATC ((((((....)))..))) | -12.2 kcal/mol | 31.9 °C |
| GATCCCCCTGGGGATC ((((((....)))))) | -36.1 kcal/mol | 67.5 °C |
| CGCATGCGGAAACGCGCG (((..(((....)))))) | -20.8 kcal/mol | 52.1 °C |

| Sequence | folding enthalpy [1] | Tm [2] |
| --- | --- | --- |
| GATCTTAAGCAAGATC ((((((....)))))) | -31.3 kcal/mol | 40.1 °C |
| GAGGTGGAAACACCTC ((((((....)))))) | -33.3 kcal/mol | 63.4 °C |
| GTGGCCGAAAGGCTCCAC ((((((....)))..))) | -11.4 kcal/mol | 39 °C |
| GATCATGGTATGATC ((((((...)))))) | -36.3 kcal/mol | 48.9 °C |
| GGCGAGGGAAACCTCACC ((.((((....)))).)) | -31.7 kcal/mol | 48.5 °C |
| CGCGGAATTATCCGCG ((((((....)))))) | -41.5 kcal/mol | 67.2 °C |
| GATCACTGAGTGATC ((((((...)))))) | -40.1 kcal/mol | 55.2 °C |
| ACGAGGAAACTCGT (((((....))))) | -26 kcal/mol | 50.3 °C |
| GACTCGGGAAACTGGGTC (((.(.(....).).))) | -29.9 kcal/mol | 38 °C |
| GCTTGGACGAAAGTCAGC (((..(((....)))))) | -16.7 kcal/mol | 42.1 °C |
| GAATTAGGAAACTAATTC (((((((....))))))) | -38.8 kcal/mol | 46.9 °C |
| GATCATAATTATGATC ((((((....)))))) | -42 kcal/mol | 47.8 °C |
| GGCCCCGGAAACGAGGCC ((((.((....)).)))) | -38.4 kcal/mol | 57.5 °C |
| GCTGGCGAAAGCCAGAGC ((((((....)))..))) | -9.92 kcal/mol | 63.3 °C |
| GCCGTCGAAAGACTGGGC ((((((....)))..))) | -26.4 kcal/mol | 53.7 °C |
| GGCCCTACGAAAGTAGCC (((..(((....)))))) | -15.3 kcal/mol | 31 °C |
| TCACTGAAAAGTGA (((((....))))) | -18.7 kcal/mol | 43.4 °C |
| GATCCGTCACGGATC ((((((...)))))) | -34.7 kcal/mol | 60.6 °C |
| GATCAGTGCACTGATC ((((((....)))))) | -58.7 kcal/mol | 56.3 °C |
| GATCCATGTGTGGATC ((((((....)))))) | -37.2 kcal/mol | 56.5 °C |
| GATCAGCCTCCTGATC ((((((....)))))) | -34.4 kcal/mol | 49.1 °C |
| GTGGAAGGAAACTTCCGC (.(((((....))))).) | -24.1 kcal/mol | 51.1 °C |
| GCGGAGCGAAAGCTCTGC ((.((((....)))).)) | -35.8 kcal/mol | 68 °C |
| GATCGAGACTCGATC ((((((...)))))) | -37.1 kcal/mol | 52.9 °C |

| Sequence | folding enthalpy [1] | Tm [2] |
| --- | --- | --- |
| GGACCCGAAAGGGAATCC ((((((....)))..))) | -16.7 kcal/mol | 34.6 °C |
| GATCAAAGTTTGATC ((((((...)))))) | -27.1 kcal/mol | 42.7 °C |
| ATTGCGAAAGCAAT (((((....))))) | -17.5 kcal/mol | 57.6 °C |
| GCACGGCGAAAGCCTAGC ((..(((....)))..)) | -14.4 kcal/mol | 39.5 °C |
| GCGACTTTCGC ((((...)))) | -21.8 kcal/mol | 49 °C |
| GAATGAGGAAACTCATTC (((((((....))))))) | -37.3 kcal/mol | 52.8 °C |
| GCCGTCGAAAGACCGGC ((((((....))).))) | -36.8 kcal/mol | 60.5 °C |
| GGTTCAGGAAACTGAGCC ((.((((....)))).)) | -30.2 kcal/mol | 50 °C |
| GCCCTCGGAAACGGGGGC ((((.((....)).)))) | -32.7 kcal/mol | 66.9 °C |
| GAACACGGAAACGTGTTC (((((((....))))))) | -38.1 kcal/mol | 67.5 °C |
| GGCAACCGAAAGGTGGCC (((.(((....))).))) | -35 kcal/mol | 67.7 °C |
| GATCAGTAACTGATC ((((((...)))))) | -37.8 kcal/mol | 47.9 °C |
| GGGGCCACGAAAGTGCCC (((..(((....)))))) | -26.2 kcal/mol | 60 °C |
| CAACCAGAAATGGTTG ((((((....)))))) | -29.4 kcal/mol | 53.1 °C |
| GCTGTCGAAAGACAAAGC ((((((....)))..))) | -23.9 kcal/mol | 48.9 °C |
| GGGTCTGGAAACAGGCCC (((.(((....))).))) | -46.8 kcal/mol | 59.8 °C |
| GTGGACGAAAGTCCCAC ((((((....))).))) | -12.1 kcal/mol | 48.8 °C |
| GATCAACGCGTTGATC ((((((....)))))) | -54.2 kcal/mol | 59.5 °C |
| GATCACGGAGGTGATC ((((((....)))))) | -37.9 kcal/mol | 64.3 °C |
| GCAGTCGAAAGACGATGC ((((((....)))..))) | -18 kcal/mol | 46.5 °C |
| GAGGAACGAAAGTTGCTC (((.(((....))).))) | -47.7 kcal/mol | 53.9 °C |
